Assay results: publication PMC4797290 (Nucleic Acids Research, 2016)
No end group written: not given here.

Key:
Assay type in all cases: cell-based, Escherichia coli
[1] = system: E. coli SQ110 DTC 23S rRNA 2059C mutant; assay: MIC determination, E. coli SQ110 DTC 2059C mutant; settings: 23S rRNA mutant 2059C, first line so labelled (r6); highest concentration 100 μM
Outline: (§1)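 E. coli SQ110 DTC background (single chromosomal rrn allele, tolC knockout) carrying 23S rRNA mutations. Cells grown exponentially in LB, diluted to A650 0.005 in 96-well plates. Peptide added in LB and 2-fold serially diluted from a top final concentration of 100 μM. Incubated overnight at 37°C with shaking. Growth read by alamarBlue addition.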

[2] = system: E. coli SQ110 DTC 23S rRNA A2503C/A2059G double mutant; assay: MIC determination, E. coli SQ110 DTC 2503C/2059G double mutant; settings: 23S rRNA double mutant; highest concentration 100 μM
Outline: as §1

[3] = system: E. coli SQ110 DTC 23S rRNA A2503C mutant; assay: MIC determination, E. coli SQ110 DTC 2503C mutant; settings: 23S rRNA mutant 2503C; highest concentration 100 μM
Outline: as §1

RRIRPRPPRLPRPRPRPLPFPRPGPRPIPRPLPFP [Bac7_1–35]
0.75 µM: MIC, SQ110 DTC 2059C [1] | MIC, SQ110 DTC 2503C/2059G [2] | MIC, SQ110 DTC 2503C [3]
